ChEMBL document CHEMBL4699494, “Design, synthesis and evaluation of novel indirubin-based N-hydroxybenzamides, N-hydroxypropenamides and N-hydroxyheptanamides as histone deacetylase inhibitors and antitumor agents” (Bioorg Med Chem Lett, 2020)
pIC50: −log10 of the molar value. Structures can show the parent of a compound that is named as a salt. The source made the active and inactive calls. No cut-off for these calls is given here.

What was measured:
SW-620 [1] = assay: Induction of apoptosis in human SW620 cells assessed as early apoptotic cells by flow cytometry; assay type: functional, cell-based
PC-3 = assay: Cytotoxicity against human PC3 cells by colorimetric method; assay type: functional, cell-based
Histone deacetylase = assay: Inhibition of HDAC in human HeLa nuclear extract using fluoroscence-labeled acetylated peptide as substrate by fluorometric assay; assay type: subcellular, Nucleus
NCI-H23 [2] = assay: Potency index, ratio of adriamycin IC50 to compound IC50 for human NCI-H23 cells by colorimetric method; assay type: functional
Summary of the method: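 Growth inhibition of cancer cells read by a colorimetric method with slight modifications. IC50 is the concentration giving 50% reduction in cell growth, computed by the Probits method and averaged over three independent experiments. The index is the reference drug's IC50 divided by the compound's IC50 in the same cell line.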

SW-620 [3] = assay: Cytotoxicity against human SW620 cells by colorimetric method; assay type: functional, cell-based
NCI-H23 [4] = assay: Cytotoxicity against human NCI-H23 cells by colorimetric method; assay type: functional, cell-based
[5] = target: T1, Protein deacetylase HDAC6 (Homo sapiens, UniProt Q9UBN7); assay: Inhibition of HDAC6 (unknown origin)
T1 sequence (Q9UBN7 whole entry): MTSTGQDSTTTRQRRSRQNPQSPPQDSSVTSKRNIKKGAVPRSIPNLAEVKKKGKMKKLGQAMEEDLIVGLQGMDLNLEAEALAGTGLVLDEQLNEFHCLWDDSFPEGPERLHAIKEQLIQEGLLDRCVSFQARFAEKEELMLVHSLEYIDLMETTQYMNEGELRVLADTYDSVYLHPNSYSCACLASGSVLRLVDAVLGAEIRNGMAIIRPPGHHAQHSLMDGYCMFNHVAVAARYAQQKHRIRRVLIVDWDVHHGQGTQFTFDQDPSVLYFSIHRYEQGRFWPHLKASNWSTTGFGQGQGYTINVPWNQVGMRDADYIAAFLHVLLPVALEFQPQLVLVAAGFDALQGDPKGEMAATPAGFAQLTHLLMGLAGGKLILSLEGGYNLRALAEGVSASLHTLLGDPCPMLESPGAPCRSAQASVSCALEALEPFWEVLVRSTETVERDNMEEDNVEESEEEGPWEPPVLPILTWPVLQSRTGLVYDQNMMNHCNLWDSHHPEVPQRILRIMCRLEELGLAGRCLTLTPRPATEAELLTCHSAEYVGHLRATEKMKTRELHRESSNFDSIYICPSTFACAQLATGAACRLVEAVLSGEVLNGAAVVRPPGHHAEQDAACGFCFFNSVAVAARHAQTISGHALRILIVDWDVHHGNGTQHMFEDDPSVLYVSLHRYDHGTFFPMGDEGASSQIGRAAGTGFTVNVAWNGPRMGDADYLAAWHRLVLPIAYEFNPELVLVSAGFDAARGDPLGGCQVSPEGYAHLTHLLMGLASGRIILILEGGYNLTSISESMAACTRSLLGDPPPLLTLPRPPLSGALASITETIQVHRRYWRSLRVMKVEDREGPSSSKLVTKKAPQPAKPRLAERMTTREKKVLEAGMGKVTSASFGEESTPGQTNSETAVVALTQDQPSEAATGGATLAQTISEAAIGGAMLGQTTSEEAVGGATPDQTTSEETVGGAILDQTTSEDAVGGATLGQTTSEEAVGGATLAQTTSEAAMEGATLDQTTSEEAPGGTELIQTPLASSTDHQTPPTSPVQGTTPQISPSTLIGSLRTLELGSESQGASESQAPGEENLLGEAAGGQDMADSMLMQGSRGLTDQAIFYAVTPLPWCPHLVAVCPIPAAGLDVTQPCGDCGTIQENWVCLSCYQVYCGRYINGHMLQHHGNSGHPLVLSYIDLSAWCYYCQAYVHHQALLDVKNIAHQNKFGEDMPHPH

Histone deacetylase 2 = Histone deacetylase 2 (Homo sapiens, UniProt Q92769); assay: Inhibition of HDAC2 (unknown origin)
SW-620 [6] = assay: Induction of cell cycle arrest in human SW-620 cells assessed as accumulation at S phase by flow cytometry; assay type: functional, cell-based
SW-620 [7] = assay: Induction of cell cycle arrest in human SW-620 cells assessed as accumulation at G0/G1 phase by flow cytometry; assay type: functional, cell-based
Homo sapiens = species: Homo sapiens; assay: Selectivity index, ratio of IC50 for HDAC2 (unknown origin) to IC50 for HDAC6 (unknown origin)

Sequence of Histone deacetylase 2 (Q92769 whole entry): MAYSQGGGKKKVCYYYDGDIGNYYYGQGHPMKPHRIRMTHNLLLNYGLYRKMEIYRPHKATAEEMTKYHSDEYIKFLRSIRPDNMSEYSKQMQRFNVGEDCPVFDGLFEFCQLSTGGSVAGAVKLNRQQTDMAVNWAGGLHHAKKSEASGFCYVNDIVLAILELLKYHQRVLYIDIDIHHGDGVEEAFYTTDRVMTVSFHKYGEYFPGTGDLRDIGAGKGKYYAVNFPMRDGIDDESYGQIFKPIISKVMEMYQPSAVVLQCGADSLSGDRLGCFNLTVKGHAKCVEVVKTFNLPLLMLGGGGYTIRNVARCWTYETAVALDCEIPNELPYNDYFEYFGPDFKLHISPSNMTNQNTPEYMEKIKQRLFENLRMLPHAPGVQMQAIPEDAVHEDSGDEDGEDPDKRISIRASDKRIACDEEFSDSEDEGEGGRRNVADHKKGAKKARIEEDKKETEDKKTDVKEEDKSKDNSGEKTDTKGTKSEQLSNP

Row | IC50 (Histone deacetylase) [µM] | pIC50 [5] | pIC50 (Histone deacetylase 2) | Ratio IC50 (Homo sapiens) | Compound | Activity (SW-620 [1]) | pIC50 (PC-3) | Ratio IC50 (NCI-H23 [2]) | pIC50 (SW-620 [3]) | pIC50 (NCI-H23 [4]) | Activity (SW-620 [6]) | Activity (SW-620 [7])
1 | – | – | – | – | O=C(CCCCCCC(=O)Nc1ccccc1)NO | Active | – | – | – | – | – | –
2 | 0.014 | – | – | – | O=C(CCCCCCN1C(=O)/C(=C2\Nc3ccccc3\C2=N/O)c2cc(F)ccc21)NO | – | 7.92 | <=10 | 7.10 | 8.10 | – | –
3 | 0.003 | – | – | – | O=C(CCCCCCN1C(=O)/C(=C2\Nc3ccccc3\C2=N/O)c2cc(Cl)ccc21)NO | – | 7.05 | <=10 | 7.22 | 7.52 | – | –
4 | 0.071 | 7.31 | 7.06 | – | O=C(NO)c1ccc(CN2C(=O)/C(=C3\Nc4ccccc4\C3=N/O)c3cccc(Cl)c32)cc1 | – | 7.22 | <=10 | 7.05 | 7.22 | – | –
5 | 0.422 | – | – | – | O=C(/C=C/c1ccc(CN2C(=O)/C(=C3\Nc4ccccc4\C3=N/O)c3cc(F)ccc32)cc1)NO | – | 7.30 | <=10 | 7.30 | 8.10 | – | –
6 | 0.005 | – | – | – | COc1ccc2c(c1)/C(=C1/Nc3ccccc3/C1=N\O)C(=O)N2Cc1ccc(/C=C/C(=O)NO)cc1 | – | 7.52 | <=10 | 7.40 | 7.30 | – | –
7 | 0.004 | – | – | – | O=C(CCCCCCN1C(=O)/C(=C2\Nc3ccccc3\C2=N/O)c2cc(Br)ccc21)NO | – | 7.52 | <=10 | 7.05 | 8.05 | – | –
8 | 0.095 | – | – | – | O=C(/C=C/c1ccc(CN2C(=O)/C(=C3\Nc4ccccc4\C3=N/O)c3ccccc32)cc1)NO | Active | 7.30 | <=10 | 7.30 | 8.05 | Active | Active
9 | 0.318 | – | – | – | O=C(/C=C/c1ccc(CN2C(=O)/C(=C3\Nc4ccccc4\C3=N/O)c3cc(Cl)ccc32)cc1)NO | – | 7.22 | <=10 | 7.10 | 8.15 | – | –
10 | 0.183 | – | – | – | O=C(/C=C/c1ccc(CN2C(=O)/C(=C3\Nc4ccccc4\C3=N/O)c3cc(Br)ccc32)cc1)NO | – | 7.05 | <=10 | 7.22 | 8.05 | – | –
11 | 0.007 | – | – | – | O=C(CCCCCCN1C(=O)/C(=C2\Nc3ccccc3\C2=N/O)c2cccc(Cl)c21)NO | – | 7.52 | <=10 | 7.05 | 7.30 | – | –
12 | 0.195 | 8.15 | 6.69 | 29 | O=C(NO)c1ccc(CN2C(=O)/C(=C3\Nc4ccccc4\C3=N/O)c3ccccc32)cc1 | – | 7.22 | <=10 | 7.15 | 7.15 | – | Active
13 | 0.02 | – | – | – | Cc1ccc2c(c1)/C(=C1/Nc3ccccc3/C1=N\O)C(=O)N2Cc1ccc(/C=C/C(=O)NO)cc1 | – | 7.22 | <=10 | 7.30 | 8.00 | – | –
14 | 0.039 | 7.62 | 7.12 | – | O=C(NO)c1ccc(CN2C(=O)/C(=C3\Nc4ccccc4\C3=N/O)c3cc(Br)ccc32)cc1 | – | 7.30 | <=10 | 7.15 | 8.15 | – | –
15 | 0.018 | – | – | – | Cc1ccc2c(c1)/C(=C1/Nc3ccccc3/C1=N\O)C(=O)N2CCCCCCC(=O)NO | – | 7.10 | <=10 | 7.30 | 8.00 | – | –
16 | 0.174 | 7.80 | 6.73 | 11.7 | O=C(NO)c1ccc(CN2C(=O)/C(=C3\Nc4ccccc4\C3=N/O)c3cc(Cl)ccc32)cc1 | – | 7.30 | <=10 | 7.22 | 7.30 | – | –
17 | – | – | – | – | COc1cccc2c1C(=O)c1c(O)c3c(c(O)c1C2=O)C[C@@](O)(C(=O)CO)C[C@@H]3O[C@H]1C[C@H](N)[C@H](O)[C@H](C)O1 [DOXORUBICIN HYDROCHLORIDE] | – | 7.05 | – | 7.05 | 7.05 | – | –
18 | 0.021 | – | – | – | COc1ccc2c(c1)/C(=C1/Nc3ccccc3/C1=N\O)C(=O)N2CCCCCCC(=O)NO | – | 7.30 | <=10 | 7.52 | 7.15 | – | –
19 | 0.005 | 7.70 | 7.68 | – | Cc1ccc2c(c1)/C(=C1/Nc3ccccc3/C1=N\O)C(=O)N2Cc1ccc(C(=O)NO)cc1 | – | 7.05 | <=10 | 7.52 | 8.00 | – | –
20 | 0.604 | – | – | – | O=C(/C=C/c1ccc(CN2C(=O)/C(=C3\Nc4ccccc4\C3=N/O)c3cccc(Cl)c32)cc1)NO | – | 7.05 | <=10 | 7.22 | 7.30 | – | –
21 | 0.218 | 7.37 | 6.71 | 4.5 | O=C(NO)c1ccc(CN2C(=O)/C(=C3\Nc4ccccc4\C3=N/O)c3cc(F)ccc32)cc1 | – | 7.30 | <=10 | 7.70 | 7.52 | – | –
22 | – | – | – | – | O=C1Nc2ccccc2/C1=C1/Nc2ccccc2/C1=N\O | – | 4.80 | – | 4.87 | 4.95 | – | –
23 | 0.022 | – | – | – | O=C(CCCCCCN1C(=O)/C(=C2\Nc3ccccc3\C2=N/O)c2ccccc21)NO | Active | 7.30 | <=10 | 7.05 | 7.05 | – | –
24 | 0.025 | 7.52 | 7.51 | – | COc1ccc2c(c1)/C(=C1/Nc3ccccc3/C1=N\O)C(=O)N2Cc1ccc(C(=O)NO)cc1 | – | 7.52 | <=10 | 7.40 | 7.05 | – | –
